Some results are limits rather than exact numbers.

The nature of experiment [1]: Selectivity ratio of IC50 for chymotrypsin-like activity of human 20s proteasome beta 5c subunit to IC50 for human proteasome subunit beta-5i chymotrypsin like activity.
Experiment [2] has as its target T1, Proteasome Macropain subunit MB1 (Homo sapiens, UniProt P28074).
T1 sequence (P28074 whole entry): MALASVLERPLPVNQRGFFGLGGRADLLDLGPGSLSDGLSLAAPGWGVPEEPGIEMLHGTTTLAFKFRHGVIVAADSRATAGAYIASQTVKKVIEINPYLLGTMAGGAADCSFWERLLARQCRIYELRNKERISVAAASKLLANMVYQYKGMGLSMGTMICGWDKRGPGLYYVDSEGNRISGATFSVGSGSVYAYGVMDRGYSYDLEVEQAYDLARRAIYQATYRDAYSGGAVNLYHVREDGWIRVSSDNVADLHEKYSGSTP
Briefly: Inhibition of chymotrypsin-like activity of human 20s proteasome beta 5c subunit using suc-WLA-AMC as flurogenic substrate preincubated for 15 mins followed by substrate addition and measured after 1 hr by fluorescence assay. The method, boiled down: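 Constitutive proteasome isolated from human hepatic cells, added at 40 μg/mL (pre-dilution) in 100 mM Tris-HCl pH 7.5. Compounds came from DMSO diluted in water (10% DMSO solution). Preincubated 15 min at 25 °C, then AMC substrate added (100 µM final) for 1 h at 25 °C. Fluorescence read at 355 nm excitation and 460 nm emission; IC50 from a variable-slope sigmoidal fit.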

The target of experiment [3] is T2, Proteasome subunit beta type-8 (Homo sapiens, UniProt P28062).
T2 sequence (P28062 whole entry): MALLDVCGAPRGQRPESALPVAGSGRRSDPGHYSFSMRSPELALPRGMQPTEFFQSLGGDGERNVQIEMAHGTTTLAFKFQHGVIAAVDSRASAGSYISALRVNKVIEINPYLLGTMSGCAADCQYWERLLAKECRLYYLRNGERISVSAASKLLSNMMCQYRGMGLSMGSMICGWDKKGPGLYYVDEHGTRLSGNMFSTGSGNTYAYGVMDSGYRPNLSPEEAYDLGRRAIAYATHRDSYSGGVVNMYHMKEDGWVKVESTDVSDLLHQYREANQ
As to the kind of experiment: Inhibition of human proteasome subunit beta-5i chymotrypsin like activity using SUC-ANW-AMC as flurogenic substrate preincubated for 15 mins followed by substrate addition and measured after 1 hr by fluorescence assay. The procedure, abridged: (§1)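 Immunoproteasome derived from human PBMC, added at 1 μg/mL (pre-dilution) in 100 mM Tris-HCl pH 7.5. Compounds were diluted to a 10% DMSO solution. After 15 min preincubation at 25 °C, AMC substrate added (100 µM final) and incubated 1 h at 25 °C. Read at ex 355/em 460 nm; IC50 by sigmoidal variable-slope fitting.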

Another experiment deals with RPMI-8226. Briefly: Antiproliferative activity against human RPMI-8226 cells assessed as inhibition of cell proliferation after 72 hrs by MTS assay. Format: functional, cell-based. As to conditions: RPMI-8226, 72 h. The procedure, abridged:
(§2)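 Cells grown in RPMI-1640 with 10% FBS and penicillin/streptomycin at 37 °C, 5% CO2. Seeded per well at 5×10³ (RPMI-8226) or 3×10⁴ (MM.1S), then exposed 72 h to graded compound concentrations or 0.2% DMSO vehicle. MTS/PMS added for 2–4 h; absorbance at 490 nm minus 690 nm. Inhibition = (Acontrol−Asample)/Acontrol; IC50 by sigmoidal variable-slope regression.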
In general terms: Tetrazolium assays rely on reduction of a dye to a coloured formazan, in cell work by metabolically active cells.

Experiment [4] deals with T3, Proteasome subunit beta type-10 (Homo sapiens, UniProt P40306).
T3 sequence (P40306 whole entry): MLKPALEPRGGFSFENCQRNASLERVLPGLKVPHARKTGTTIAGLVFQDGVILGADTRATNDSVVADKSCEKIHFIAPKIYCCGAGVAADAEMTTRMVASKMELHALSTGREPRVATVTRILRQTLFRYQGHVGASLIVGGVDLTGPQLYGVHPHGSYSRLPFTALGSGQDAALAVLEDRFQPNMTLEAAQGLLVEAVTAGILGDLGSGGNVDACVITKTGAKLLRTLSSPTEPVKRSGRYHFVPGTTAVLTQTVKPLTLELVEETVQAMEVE
As to the kind of experiment: Inhibition of human trypsin-like activity of 20s proteasome beta 2i subunit using SUC-VGR-AMC as flurogenic substrate preincubated for 15 mins followed by substrate addition and measured after 1 hr by fluorescence assay. The method, boiled down:
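Immunoproteasome derived from human PBMC, added at 1 μg/mL (pre-dilution) in 100 mM Tris-HCl pH 7.5. Compounds were diluted to a 10% DMSO solution. After 15 min preincubation at 25 °C, AMC substrate added (100 µM final) and incubated 1 h at 25 °C.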

For experiment [5], the target named is T4, Proteasome subunit beta type-9 (Homo sapiens, UniProt P28065).
T4 sequence (P28065 whole entry): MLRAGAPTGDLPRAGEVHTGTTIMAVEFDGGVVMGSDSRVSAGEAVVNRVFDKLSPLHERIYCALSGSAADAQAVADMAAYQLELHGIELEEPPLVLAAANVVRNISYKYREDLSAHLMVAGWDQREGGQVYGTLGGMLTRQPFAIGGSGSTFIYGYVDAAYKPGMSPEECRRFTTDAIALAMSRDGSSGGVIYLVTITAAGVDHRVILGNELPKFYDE
As to the kind of experiment: Inhibition of human caspase-like activity of 20s proteasome beta 1i subunit using SUC-PAL-AMC as flurogenic substrate preincubated for 15 mins followed by substrate addition and measured after 1 hr by fluorescence assay. The procedure, abridged: as §1

Another experiment relates to MM1.S. Briefly: Antiproliferative activity against human MM1.S cells assessed as inhibition of cell proliferation after 72 hrs by MTS assay. It counts as functional, cell-based. The procedure, abridged: as §2
Experiment [6] in a line: Inhibition of 20s proteasome beta 5c subunit (unknown origin). Also on record: species or system Homo sapiens.

In general, IC50 refers to the concentration at which inhibition is half-maximal. Consider `COc1ccc(C[C@H](NC(=O)[C@@H](C)NC(=O)N2CC[C@H](OC)C2)C(=O)N[C@@H](Cc2ccccc2)C(=O)[C@@]2(C)CO2)cc1`, for which, in experiment [1], the Ratio IC50 was 24.1. Moreover, the half-maximal inhibitory concentration (IC50) in experiment [2] is 606 nM; in experiment [3], 25.1 nM; in the experiment with RPMI-8226 it was 1880 nM; in experiment [4] it was greater than 10000 nM; in experiment [5], 5770 nM; in the experiment with MM1.S, 1370 nM.

In the case of `COc1ccc(C[C@H](NC(=O)[C@H](C)NC(=O)N2CCCC2)C(=O)N[C@@H](Cc2ccccc2)C(=O)[C@@]2(C)CO2)cc1`, the Ratio IC50 in experiment [1] amounted to 2. For the same compound, the results for the IC50 in experiment [2] and in experiment [3] were 498 nM and 246 nM, respectively.

As for `C[C@H](NC(=O)N1CCC(NC(=O)c2nccs2)CC1)C(=O)N[C@@H](Cc1c[nH]c2ccccc12)C(=O)N[C@@H](Cc1ccccc1)C(=O)[C@@]1(C)CO1`, the Ratio IC50 in experiment [1] was found to be 1.2. For the same compound, the half-inhibitory concentration (IC50) in experiment [2] is 25.6 nM; in experiment [3] it was 21.1 nM; in the experiment on RPMI-8226, 110 nM; in experiment [4] it was greater than 10000 nM; in experiment [5], 154 nM; in the experiment on MM1.S, 110 nM.

As for `COc1ccc(C[C@H](NC(=O)[C@H](C)NC(=O)N2CCc3ccccc3C2)C(=O)N[C@@H](Cc2ccccc2)C(=O)[C@@]2(C)CO2)cc1`, in experiment [1], the Ratio IC50 came to 1.8. Moreover, the IC50 came to 69.7 nM in experiment [2] and 37.8 nM in experiment [3].

In the case of `COc1ccc(C[C@H](NC(=O)[C@@H](C)NC(=O)N2CCC(OC)C2)C(=O)N[C@@H](Cc2ccccc2)C(=O)[C@@]2(C)CO2)cc1` (stereo partly drawn), the Ratio IC50 in experiment [1] is 24.8. Moreover, the figures for the IC50 in experiment [2] and in experiment [3] were 1110 nM and 44.5 nM, respectively.

On to `COc1ccc(C[C@H](NC(=O)[C@@H](C)NC(=O)N2CCCC2)C(=O)N[C@@H](Cc2ccccc2)C(=O)[C@@]2(C)CO2)cc1`, for which the Ratio IC50 in experiment [1] came to 21.2. For the same compound, the IC50 in experiment [2] is 1330 nM; in experiment [3], 62.9 nM.

`COc1ccc(C[C@H](NC(=O)[C@@H](C)NC(=O)N2CCc3ccccc3C2)C(=O)N[C@@H](Cc2ccccc2)C(=O)[C@@]2(C)CO2)cc1`: the Ratio IC50 in experiment [1] came to 11.9. In addition, the results for the IC50 in experiment [2] and in experiment [3] were 959 nM and 80.7 nM, respectively.

For `COc1ccc(C[C@H](NC(=O)[C@@H](C)NC(=O)N2CCC[C@@H](OC)C2)C(=O)N[C@@H](Cc2ccccc2)C(=O)[C@@]2(C)CO2)cc1`, in experiment [1], the Ratio IC50 is 8.2. Besides, the IC50 in experiment [2] was 244 nM; in experiment [3], 29.9 nM; in the experiment on RPMI-8226 it was 680 nM; in experiment [4], greater than 10000 nM; in experiment [5], 4270 nM; with MM1.S, 220 nM.

Turning to `C[C@H](NC(=O)N1CCC(NC(=O)c2nccs2)CC1)C(=O)N[C@@H](Cc1c[nH]c2ccccc12)C(=O)N[C@@H](CC1CCCCC1)C(=O)[C@@]1(C)CO1`, the Ratio IC50 in experiment [1] was 0.9. The figures for the IC50 in experiment [2] and in experiment [3] were 216 nM and 245 nM, respectively.

Regarding `C[C@@H](NC(=O)N1CCC(NC(=O)c2nccs2)CC1)C(=O)N[C@@H](Cc1c[nH]c2ccccc12)C(=O)N[C@@H](Cc1ccccc1)C(=O)[C@@]1(C)CO1`, the Ratio IC50 in experiment [1] was found to be 1.5. Also, the IC50 in experiment [2] was found to be 468 nM; in experiment [3], 323 nM.

Regarding `C[C@@H](NC(=O)N1CCC(NC(=O)c2nccs2)CC1)C(=O)N[C@@H](Cc1c[nH]c2ccccc12)C(=O)N[C@@H](CC1CCCCC1)C(=O)[C@@]1(C)CO1`, the Ratio IC50 in experiment [1] is 1.5. In addition, the figures for the IC50 in experiment [2] and in experiment [3] were 1080 nM and 719 nM, respectively.

Regarding `COc1ccc(C[C@H](NC(=O)[C@@H](C)NC(=O)N2CCC(OC)CC2)C(=O)N[C@@H](Cc2ccccc2)C(=O)[C@@]2(C)CO2)cc1`, in experiment [1], the Ratio IC50 came out at 24.9. In addition, the IC50 in experiment [2] was 647 nM; in experiment [3], 26 nM; in the experiment on RPMI-8226 it was 1920 nM; in experiment [4], greater than 10000 nM; in experiment [5] it was greater than 10000 nM; in the experiment with MM1.S, 1790 nM.

`COc1ccc(C[C@H](NC(=O)[C@H](C)NC(=O)N2CCC(OC)CC2)C(=O)N[C@@H](Cc2ccccc2)C(=O)[C@@]2(C)CO2)cc1`: the Ratio IC50 in experiment [1] stood at 3.9. Besides, the figures for the IC50 in experiment [2] and in experiment [3] were 74 nM and 18.9 nM, respectively.

For `COc1ccc(C[C@H](NC(=O)[C@H](C)NC(=O)CN2CCOCC2)C(=O)N[C@@H](Cc2ccccc2)C(=O)[C@@]2(C)CO2)cc1`, the IC50 in experiment [6] came to 422 nM; with RPMI-8226, 680 nM.

In the case of `COc1ccc(C[C@H](NC(=O)[C@@H](C)NC(=O)n2c3ccccc3c3ccccc32)C(=O)N[C@@H](Cc2ccccc2)C(=O)[C@@]2(C)CO2)cc1`, the Ratio IC50 in experiment [1] is 1.9. In addition, the results for the IC50 in experiment [2] and in experiment [3] were 71.7 nM and 38.2 nM, respectively.

Consider `COc1ccc(C[C@H](NC(=O)[C@H](C)NC(=O)N2CCC(NC(=O)c3nccs3)CC2)C(=O)N[C@@H](CC2CCCCC2)C(=O)[C@@]2(C)CO2)cc1`, for which the Ratio IC50 in experiment [1] came out at 1.9. Further, the values for the IC50 in experiment [2] and in experiment [3] were 245 nM and 129 nM, respectively.

Regarding `COc1ccc(C[C@H](NC(=O)[C@H](C)NC(=O)n2c3ccccc3c3ccccc32)C(=O)N[C@@H](Cc2ccccc2)C(=O)[C@@]2(C)CO2)cc1`, the Ratio IC50 in experiment [1] was determined as 0.6. In addition, the IC50 in experiment [2] is 35.5 nM; in experiment [3], 61 nM.

Take `COc1ccc(C[C@H](NC(=O)[C@@H](C)NC(=O)N2CCC(NC(=O)c3nccs3)CC2)C(=O)N[C@@H](CC2CCCCC2)C(=O)[C@@]2(C)CO2)cc1`: in experiment [1], the Ratio IC50 worked out at 3.8. Further, the results for the half-inhibitory concentration (IC50) in experiment [2] and in experiment [3] were 2710 nM and 718 nM, respectively.

Take `COc1ccc(C[C@H](NC(=O)[C@@H](C)NC(=O)N2CC[C@@H](OC)C2)C(=O)N[C@@H](Cc2ccccc2)C(=O)[C@@]2(C)CO2)cc1`: the Ratio IC50 in experiment [1] amounted to 22.5. Besides, the IC50 in experiment [2] was found to be 1480 nM; in experiment [3], 66 nM.

As for `COc1ccc(C[C@H](NC(=O)[C@H](C)NC(=O)N2CCC(OC)C2)C(=O)N[C@@H](Cc2ccccc2)C(=O)[C@@]2(C)CO2)cc1` (stereo partly drawn), in experiment [1], the Ratio IC50 was determined as 5.2. Also, the IC50 is 293 nM in experiment [2] and 56.8 nM in experiment [3].

Take `COc1ccc(C[C@H](NC(=O)[C@@H](C)NC(=O)N2CCC[C@H](OC)C2)C(=O)N[C@@H](Cc2ccccc2)C(=O)[C@@]2(C)CO2)cc1`: in experiment [1], the Ratio IC50 was determined as 4.3. Moreover, the values for the IC50 in experiment [2] and in experiment [3] were 163 nM and 37.7 nM, respectively.
